# Source: PubChem BioAssay (The Scripps Research Institute Molecular Screening Center)
# PRMT1 inh: inhibitors of human PRMT1 | Q99873 | recombinant PRMT1, activity-based probe fluorescence polarization | inhibition, % at 2.79 µM | hit rate 1.3% among 370,000 | AID 652257;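 active means inhibition above about 21% made by adding two undisclosed values, limit read from the data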
# Target sequence (Q99873 whole entry, looked up): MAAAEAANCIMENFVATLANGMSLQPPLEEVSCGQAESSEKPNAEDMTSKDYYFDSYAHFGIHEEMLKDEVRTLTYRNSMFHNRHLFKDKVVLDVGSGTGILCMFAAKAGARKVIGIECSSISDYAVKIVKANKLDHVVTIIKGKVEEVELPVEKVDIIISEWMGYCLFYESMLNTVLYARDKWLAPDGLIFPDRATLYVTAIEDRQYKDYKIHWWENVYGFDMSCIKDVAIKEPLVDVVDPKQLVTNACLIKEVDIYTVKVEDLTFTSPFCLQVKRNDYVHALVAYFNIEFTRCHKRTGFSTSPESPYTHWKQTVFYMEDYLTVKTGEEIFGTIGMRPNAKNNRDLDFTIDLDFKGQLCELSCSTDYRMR
# HTRA1 inh: HTRA1 (human) protease inhibition. Q92743. recombinant HTRA1, FP-rhodamine activity-based probe, fluorescence polarization. inhibition, % at 5.96 µM. hit rate 0.5% among 340,000. AID 504803; in the data active means inhibition above about 36%;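 further: 0% = enzyme with DMSO and 100% = wells lacking enzyme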
# SIAE inh: inhibitors of human sialic acid acetylesterase SIAE; SIAE FP-Rh probe binding, fluorescence polarization; inhibition, % at 9.66 µM; hit rate 0.69% among 370,000; AID 1053197;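 active means inhibition above a cutoff: mean of compounds within the control limits plus 3 SD of those, cut at about 17% in these data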;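 further: 0% = plate median of compound wells and 100% = probe without SIAE protein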
# rCAG RNA binder: r(CAG) repeat RNA binding. TO-PRO-1 dye displacement fluorescence. inhibition, % at 3 µM. hit rate 1.3% among 370,000. AID 651821;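 active means inhibition above the plate cutoff, the mean of all test compounds on that plate plus 3 SD, cut at about 35% in these data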;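 further: 0% = DMSO alone and 100% = 100 µM mitoxantrone as full dye displacement; higher means more dye released from RNA so lower well fluorescence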
# ABHD4 inh: inhibitors of mouse ABHD4; Q8VD66; purified mABHD4, FP-Rh probe fluorescence polarization; inhibition, % at 8.92 µM; hit rate 0.54% among 370,000; AID 720543;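 active means inhibition exceeding the mean over every tested compound plus 3 SD, cut at about 30% in these data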;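 further: 0% = plate median of compound wells and 100% = S159A mutant with DMSO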
# Target sequence (Q8VD66 whole entry, looked up): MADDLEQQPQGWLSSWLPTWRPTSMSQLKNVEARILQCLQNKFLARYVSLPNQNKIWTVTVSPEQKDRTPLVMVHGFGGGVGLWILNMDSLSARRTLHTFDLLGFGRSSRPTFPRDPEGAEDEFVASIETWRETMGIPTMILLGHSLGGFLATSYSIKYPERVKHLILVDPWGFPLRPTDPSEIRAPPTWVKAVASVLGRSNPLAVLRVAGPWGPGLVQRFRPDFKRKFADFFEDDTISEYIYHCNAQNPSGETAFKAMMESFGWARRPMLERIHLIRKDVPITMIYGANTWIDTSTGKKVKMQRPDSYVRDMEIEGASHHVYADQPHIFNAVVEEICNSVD
#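 Doses – 8.92 µM, single dose · Material – wild-type mouse ABHD4 protein · Replication – single well per compound (singlicate) · Measure – percent inhibition of probe binding, normalized to plate controls · Schedule – 45 min compound pre-incubation plus 60 min probe step, 25 °C · Detection – fluorescence polarization with parallel and perpendicular emission, 525/598 nm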
# rCAG bind conf: r(CAG) RNA repeat binding, confirmation | shares compounds with rCAG RNA binder | TO-PRO-1 dye displacement fluorescence | inhibition, % at 3 µM | hit rate 70% among 4,300 | AID 652065;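 active means inhibition above a per-plate cutoff, the mean inhibition of sample wells plus 3 SD, cut at about 35% in these data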;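 further: loss of TO-PRO-1 fluorescence as compound displaces dye from 1x1 AA loop RNA; 0% = DMSO only wells and 100% = 100 µM mitoxantrone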
# dCAG dye counter: DNA CAG dye complex inhibition counter-screen; AID 652068; hit rate 94% among 4,300; shares compounds with rCAG RNA binder; d(CAG) DNA oligo TO-PRO-1 dye displacement, fluorescence; inhibition, % at 3 µM;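 active means inhibition above its plate's cutoff, the mean test-well inhibition plus 3 SD, cut at about 4.8% in these data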;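 further: 0% = DNA dye mix with DMSO and 100% = 100 µM mitoxantrone; hits displace the dye from DNA and so lower well fluorescence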
# DNA CAG DR: disrupts DNA CAG TO-PRO-1 complex in dose response; hit rate 20% among 250; DNA CAG/GTC duplex TO-PRO-1 dye displacement fluorescence; shares compounds with rCAG RNA binder; IC50, µM; in the data active means IC50 below about 10 µM
# The depositor's hits bear a star; i = inactive; nt = no result given. Only some compounds are listed: those with a hit (about 3.3% of all), similar ones and a draw of the others.
SMILES,PRMT1 inh,HTRA1 inh,SIAE inh,rCAG RNA binder,ABHD4 inh,rCAG bind conf,dCAG dye counter,others
O=C1N/C(=N/NC(=O)c2cccc3ccccc23)S/C1=C\c1ccccc1OCc1ccccc1,-0.8,8.2,2.1,26.7,5.0,nt,nt,
Cc1ccccc1NS(=O)(=O)c1cccc(C(=O)Nc2cccc(C(=O)O)c2)c1,0.1,6.8,-2.0,13.0,-15.6,nt,nt,
COc1ccc(OC)c(/C=C2\SC(=S)N(C(C(=O)O)c3ccccc3)C2=O)c1 (stereo unspecified),16.6,-21.2,-9.7,54.6*,17.2,77.3*,44.2*,
CC(C)(C)OC(=O)NCCCCCc1nnc(SCc2cccc(F)c2)o1,-2.8,-2.7,-1.5,-12.1,-2.6,nt,nt,
O=C(O)c1ccc(NC(=O)c2ccc(Cl)cc2)c(NC(=O)c2ccc(Cl)cc2)c1,3.9,-30.9,-15.0,70.6*,0.9,59.1*,22.7*,
CC(C)c1nn2c(N)c(/C=C3\C=Nc4ccccc43)c(=O)nc2s1,1.2,nt,-7.9,39.7*,-7.7,40.9*,10.3*,
C/C(=N\NC(=O)CCc1c(C)n[nH]c1C)c1ccc([N+](=O)[O-])cc1,-2.2,3.2,-2.7,-1.8,-0.6,nt,nt,
Cc1ccc(NC(=O)CC2S/C(=N/N=C3/NC(=O)CS3)NC2=O)cc1 (stereo unspecified),4.8,0.9,-0.9,5.5,11.4,nt,nt,
O=C(O)/C(CC(=O)c1ccc(Cl)cc1)=N/Nc1ccc([N+](=O)[O-])cc1[N+](=O)[O-],4.8,11.2,1.0,91.7*,10.7,89.5*,66.1*,
Cc1cc(O)c(-c2cc(C(=O)Nc3ccc(S(=O)(=O)N4CCOCC4)cc3)[nH]n2)cc1C,-4.5,-14.8,-15.0,41.0*,-23.1,29.1,14.5*,
COc1cc(/C=C2\S/C(=N/S(=O)(=O)Cc3ccccc3)NC2=O)c([N+](=O)[O-])cc1OC,6.8,-5.2,0.1,78.3*,5.2,71.1*,32.9*,
O=C(NCC1CCCO1)c1onc(CSc2cccc3ccccc23)c1C(=O)O (stereo unspecified),-6.0,-12.8,0.1,42.4*,-11.9,40.0*,6.2*,
O=C(NNC1CC(=O)N(c2ccc(Br)cc2)C1=O)c1ccccn1 (stereo unspecified),1.1,8.0,0.7,10.1,4.2,nt,nt,
C/C(=N\NC(=O)c1cccc(S(=O)(=O)Nc2ccccc2Cl)c1)c1ccco1,-3.5,-7.3,2.0,47.8*,-15.4,18.1,6.8*,
O=C(Cn1cnc2c(OCc3ccccc3)ncnc21)NCCCc1ccccc1,0.4,-8.1,0.1,-1.1,-1.3,nt,nt,
C=CCSc1nnc(-c2ccccc2NC(=O)CC)c(=O)[nH]1,2.5,-5.4,-2.9,50.6*,4.0,4.5,2.4,
Cc1ccc([C@@H]2CC=C(C(=O)O)[C@H](c3ccc(Cl)cc3)N2S(=O)(=O)c2ccccc2C)cc1,-1.1,-39.1,-10.7,73.4*,6.0,69.8*,31.5*,DNA CAG DR=i
Cc1[nH]nc2c1C(c1ccccc1)N(c1ccccc1)C2=O (stereo unspecified),-1.2,nt,-0.2,1.7,5.9,nt,nt,
Nc1ccn([C@@H]2O[C@H](C(=O)NCC(=O)N3CCOCC3)[C@@H](O)[C@H]2O)c(=O)n1,-2.5,nt,7.5,0.4,-33.2,nt,nt,
CS(=O)(=O)c1ccc2nc(NC(=O)c3ccc(NS(=O)(=O)c4cccc([N+](=O)[O-])c4)cc3)sc2c1,1.7,-8.1,-45.8,72.5*,-2.6,70.1*,31.3*,DNA CAG DR=9.38*
CCCCc1cc(=O)oc2cc(C)cc(OCC(=O)N[C@@H](CSCc3ccccc3)C(=O)O)c12,8.2,-8.2,-4.1,39.4*,1.9,46.9*,12.3*,
COC(=O)C1=C(C)N(Cc2ccccc2C(F)(F)F)C(=NCc2cc(OC)c(OC)c(OC)c2)NC1CCc1ccccc1 (stereo unspecified),-2.7,nt,2.1,8.9,6.8,nt,nt,
CC(C)C(=O)NC(NC(=S)Nc1ccc(S(N)(=O)=O)cc1)C(Cl)(Cl)Cl (stereo unspecified),-1.1,-4.2,-7.4,45.7*,16.2,4.0,2.4,
O=C(Nc1ccc(S(=O)(=O)N2CCOCC2)cc1)c1cc(-c2cc(Cl)ccc2O)n[nH]1,-4.5,-64.2,-99.1,45.9*,-96.3,49.9*,21.0*,
O=C(NNC(=S)Nc1ccc(Cl)cc1Cl)c1ccc(N2CCOCC2)c([N+](=O)[O-])c1,-1.0,36.1,1.3,95.1*,24.6,87.3*,62.9*,
SMILES,PRMT1 inh,HTRA1 inh,SIAE inh,rCAG RNA binder,ABHD4 inh,rCAG bind conf,dCAG dye counter,others
Cc1cc(C(=O)COc2ccccc2C(N)=O)c(C)n1C,-0.7,5.2,3.9,-2.6,-1.2,nt,nt,
CCc1ccc(-n2c(=S)sc3c(=O)n(-c4ccccc4)c(SCC(=O)O)nc32)cc1,6.5,0.5,-2.1,41.5*,-2.1,32.0,6.9*,
CC1CCCN(CCOc2cccc(Oc3ccccc3)c2)C1 (stereo unspecified),-5.3,3.8,-3.1,-11.6,8.6,nt,nt,
Cc1ccc(C)n1/N=C1/NC(=O)CS1,8.5,14.5,5.3,36.1*,14.7,20.4,9.9*,
COc1ccc(CCC(=O)NNC(=O)c2ccccn2)cc1OC,2.0,0.2,6.4,-2.9,1.9,nt,nt,
Cc1ccc(NC(=S)NNC(=O)c2ccc(N3CCOCC3)c([N+](=O)[O-])c2)cc1Cl,-1.9,4.5,11.3,79.8*,10.2,84.0*,46.1*,
Cc1ccc(NC(=O)c2ccccc2NC(=O)c2cccs2)cc1,1.3,-20.6,-0.4,2.4,0.1,nt,nt,
Cn1c(NCCc2ccccc2)cc(=O)n(C)c1=O,0.7,0.3,3.7,-0.5,-0.5,nt,nt,
Cc1[nH]nc2c1C(c1ccc(Br)cc1)N(c1ccccc1)C2=O (stereo unspecified),3.4,nt,-5.9,2.9,-10.1,nt,nt,
O=S(=O)(O)c1cccc(N=Nc2c(O)ccc3ccccc23)c1,0.0,-3.5,-12.1,38.4*,13.2,35.6*,9.7*,
Cc1ccc(S(=O)(=O)N(CC(=O)Nc2ccccc2C(=O)O)c2cccc(Cl)c2C)cc1,-0.8,-35.4,-5.4,78.3*,-11.6,82.5*,51.8*,
Cc1ccc(NC(=O)CN(C)C(=O)c2cccc(S(=O)(=O)NCc3ccccc3)c2)cc1,-4.2,-6.0,-2.6,4.4,-7.9,nt,nt,
CCc1ccccc1NC(=O)c1cccc(NC(=O)/C=C/c2ccco2)c1,18.2,-22.6,-14.7,9.7,-24.6,nt,nt,
COc1c(/C=C2\SC(=Nc3ccccc3Cl)NC2=O)cccc1[N+](=O)[O-],-2.2,-60.3,-8.2,36.8*,-20.6,70.7*,28.8*,DNA CAG DR=i
COc1ccc(OC)c(N(/C(N)=N/c2nc(C)cc(C)n2)S(=O)(=O)c2ccc(NC(C)=O)cc2)c1,-2.3,1.7,0.1,-0.5,-1.6,nt,nt,
